The list is not random: actives were taken first. Their share in the collection is about 3%.
HIF act – HIF pathway transcriptional activation | activation, % at 7.5 µM (by protocol) | U2OS HRE-luciferase reporter, luminescence; normalized: DMSO 0%, desferrioxamine 100% | 300,000 compounds, 0.32% hits;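 active = mean activation of at least 10% of the iron chelator positive control signal, with at least half of replicates also reaching 10%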
T cruzi repl – blocks replication of Trypanosoma cruzi; AID 1885; T. cruzi beta-gal in NIH3T3, luminescence, 90 h; 300,000 compounds, 1.4% hits; inhibition, % (test concentration not listed);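 active = mean inhibition across valid replicates above about 55%, limit read from the data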;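 note: signal also drops with host cell toxicity which is not excluded here; higher percent means less beta-gal luminescence so fewer parasites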
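compound dosing = single 50 nL compound addition per well in DMSO | material = NIH/3T3 host cells with β-galactosidase reporter T. cruzi | input = 5,000 host fibroblasts per well | timing = ≥90 h infection period, 3 h prior cell attachment | read-out basis = percent inhibition of parasite-derived β-gal signal | detection = GalScreen β-gal luminescence, detergent lysis, 60 min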
CendR NRP1 mod – NRP-1/CendR interaction modulation; FAM-RPARPAR peptide binding to NRP-1, fluorescence polarization; inhibition, % at 25 µM; O14786; 360,000 compounds, 0.85% hits; AID 602438;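 active = inhibition or corrected inhibition above about 18%, plus a signal ratio from 0.5 to 1.5, limit read from the data, passing the limit was not always enough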
Target sequence (O14786 whole entry, looked up): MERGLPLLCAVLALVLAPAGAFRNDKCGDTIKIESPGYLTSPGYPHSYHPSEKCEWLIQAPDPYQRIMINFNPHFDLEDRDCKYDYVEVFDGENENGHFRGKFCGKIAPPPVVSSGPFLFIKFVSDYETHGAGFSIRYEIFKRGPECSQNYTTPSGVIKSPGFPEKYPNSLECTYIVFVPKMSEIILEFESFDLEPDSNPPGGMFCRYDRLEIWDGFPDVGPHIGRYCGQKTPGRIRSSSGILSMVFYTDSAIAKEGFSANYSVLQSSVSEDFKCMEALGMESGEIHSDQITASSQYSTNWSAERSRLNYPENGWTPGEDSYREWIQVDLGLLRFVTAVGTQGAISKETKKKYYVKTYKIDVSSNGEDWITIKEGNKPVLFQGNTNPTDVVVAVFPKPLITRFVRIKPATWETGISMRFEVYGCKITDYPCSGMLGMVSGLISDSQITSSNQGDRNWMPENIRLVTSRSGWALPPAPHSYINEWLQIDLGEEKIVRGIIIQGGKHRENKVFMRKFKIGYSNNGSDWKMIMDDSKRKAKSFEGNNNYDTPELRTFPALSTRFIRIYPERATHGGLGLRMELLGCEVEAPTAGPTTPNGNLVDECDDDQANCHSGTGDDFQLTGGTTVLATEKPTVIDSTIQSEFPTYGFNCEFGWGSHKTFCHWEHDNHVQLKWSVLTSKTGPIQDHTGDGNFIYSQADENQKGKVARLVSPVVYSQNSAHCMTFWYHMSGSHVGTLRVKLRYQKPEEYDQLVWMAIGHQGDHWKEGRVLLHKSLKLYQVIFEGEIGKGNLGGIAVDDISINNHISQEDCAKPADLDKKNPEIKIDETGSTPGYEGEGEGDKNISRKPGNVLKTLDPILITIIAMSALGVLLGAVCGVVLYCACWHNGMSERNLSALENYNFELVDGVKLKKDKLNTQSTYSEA
V-ATPase pH – regulators of yeast V-ATPase proton transport; response, % at 10 µM; 350,000 compounds, 0.37% hits; S. cerevisiae, pHLuorin cytosolic pH fluorescence; AID 504577; in the data active = response mostly above about 7.3%, no sharp cut-off; inactive = mostly below about 5.4%; note: actives read high
AI-2 QS modul – modulates the Vibrio harveyi AI-2 quorum sensing system | Vibrio harveyi JMH597 AI-2 luminescence/OD600 ratio, 9 h; stronger effect = lower value; strain lacks LuxN and CqsS sensors; 0 = neutral-control median | activity change, % at 7.5 µM | 300,000 compounds, 0.4% hits | AID 2094; in the data active = activity change below about -75%, passing the limit was not always enough;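 note: luminescence divided by OD600 gain over 9 h not by final OD600 alone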
CR mimetic SO – caloric restriction mimetics inhibiting age-related superoxide in yeast | S. cerevisiae aged cells, superoxide DHE fluorescence; stronger effect = lower value | superoxide response (% of plate mean), % at 10 µM | 330,000 compounds, 0.18% hits | AID 2690;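 active = superoxide response under a set limit, about three screen SD below normal, cut at about 65% in these data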;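 note: yeast aged for seven days with compound at 30 °C before DHE staining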
Of the large screens only hits and unclear results are named; the others gave an inactive call.

Cc1ccc(-n2c(=O)c3sccc3n(CC(=O)NCC3CCCO3)c2=O)cc1F (stereo unspecified)	none
CC(=O)NC(c1ccco1)c1ccc2cccnc2c1O (stereo unspecified)	none
CCOC(=O)c1cc2c(=O)n3ccccc3nc2n(C)c1=NC(=O)c1c(-c2c(F)cccc2Cl)noc1C	none
CCn1c(=O)c(C(=O)CN2CCN(S(=O)(=O)c3cc(C)ccc3C)CC2)c(N)n(Cc2ccccc2)c1=O	none
O=c1c2c3c(sc2n(CCN2CCOCC2)c(=O)n1Cc1ccco1)CCCCC3	none
O=C(NCc1ccccc1Cl)c1cccc(NC(=O)c2ccccc2)c1	CendR NRP1 mod 18
O=C1OCCN1C(=O)[C@H]1[C@H](c2ccc(F)cc2)C(c2ccc(F)cc2)=NN1c1ccc(Br)cc1	CR mimetic SO 45
N=c1c2c(-c3ccccc3)c(-c3ccccc3)n(Cc3ccco3)c2ncn1CCCn1ccnc1	T cruzi repl 64.3
Cc1ccc(Cl)cc1NC1=C/C(=N\S(=O)(=O)c2cccs2)c2ccccc2C1=O	T cruzi repl 61
N#C/C(=C\Nc1ccc(Cl)cn1)S(=O)(=O)c1ccccc1	none
NC(=O)C1CCN(C(=O)CSc2ncccn2)CC1	none
CN(C)CCCNc1c2ccccc2nc2ccccc12	T cruzi repl 68
COc1cc2c(cc1OC)C(C)N(S(=O)(=O)c1ccc(Cl)nc1)CC2 (stereo unspecified)	HIF act 16
CC(=O)NCCc1cnc[nH]1	none
COc1cc(NC(=O)c2ccc([N+](=O)[O-])o2)ccc1NC(=O)c1ccco1	none
O=C(/C=C/NNC(=O)c1ccccc1)c1ccc([N+](=O)[O-])cc1	T cruzi repl 60.9
Cc1cc(NC(=O)C(Cl)c2ccccc2)no1 (stereo unspecified)	AI-2 QS modul -86.0
CN(CCOc1ccccc1)CC(=O)Nc1ccc(Cl)c(S(=O)(=O)N(C)C)c1	T cruzi repl 67
COc1ccc(-n2cc(CN(C)C(C)c3ccncn3)c(-c3cccc(F)c3)n2)cc1 (stereo unspecified)	T cruzi repl 66
O=C(Nc1nc(-c2ccccc2)cs1)Nc1ccc(F)cc1F	none
CC1CCN(C(=O)C(=O)c2cn(CC(=O)N3CCCCCC3)c3ccccc23)CC1	T cruzi repl 54.9
CC(C)Nc1nc(Nc2ccc(Cl)cc2F)c2sccc2n1	none (no result: HIF act, T cruzi repl, V-ATPase pH, AI-2 QS modul, CR mimetic SO)
COCCCNC(=O)CNC(=O)c1nn(-c2ccc(OC)c(Cl)c2)c(=O)c2ccccc12	none
CCOC(=O)c1c(-c2ccccc2)csc1NC(=O)c1nn(CC)cc1Br	T cruzi repl 63
COC(=O)CN1C(=O)C(O)(CC(=O)c2ccc(C)o2)c2ccccc21 (stereo unspecified)	CendR NRP1 mod 31.9
Cc1ccc2nc(Cl)c3cc(C(=O)NCCCN4CCCC4)sc3c2c1	T cruzi repl 68
O=C1C=C(NCCc2cc(Br)c(O)c(Br)c2)C(=O)c2ncccc21	CendR NRP1 mod 42 (no result: HIF act, T cruzi repl, AI-2 QS modul, CR mimetic SO)
CN1CCCC(C(=O)C(C#N)c2ccccc2)C1 (stereo unspecified)	none
O=c1cc(-c2ccc(Cl)cc2)oc(=O)[nH]1	none
Cc1sc(NC(=O)CN(Cc2ccc(F)cc2)C(=O)C(C)C)c(C(N)=O)c1C	none (no result: HIF act)
C=CCc1cccc(/C=N/NC(=O)c2ccccc2Br)c1O	T cruzi repl 61
Cc1ccc2[nH]c(=O)c(C(c3nnnn3C(C)(C)C)N(Cc3ccco3)CC3CCCO3)cc2c1 (stereo unspecified)	T cruzi repl 60
COc1ccc2cc(-c3cccnc3)ncc2c1	none (no result: HIF act, T cruzi repl, AI-2 QS modul)
CC(C)C1N=C2c3ccccc3N=C(SCC(=O)NCCc3ccc(S(N)(=O)=O)cc3)N2C1=O (stereo unspecified)	none
C[C@H](CO)N1C[C@H](C)[C@@H](CN(C)S(=O)(=O)c2ccc(F)cc2)Oc2c(NC(=O)Cc3ccccc3)cccc2C1=O	none (no result: HIF act, T cruzi repl, AI-2 QS modul)
O=C(Nc1nc2cc3c(cc2s1)OCCO3)c1ccc([N+](=O)[O-])o1	T cruzi repl 59
CCN1C(=O)/C(=C/c2cccs2)SC1=Nc1ccc(OC)cc1	none
COc1cccc(/C=N/NC(=O)C(=O)Nc2ccccc2OC(F)(F)C(F)F)c1O	HIF act 26
CCNc1nc(NC(C)C)nc(N(C)C#N)n1	none
Cc1cc(C)c(S(=O)(=O)N(CC(=O)O)C2CCCCC2)c(C)c1	none
O=S(=O)(NCC(c1cccnc1)N1CCOCC1)c1ccc(Cl)cc1 (stereo unspecified)	none
Cc1sc2nc(SCC(=O)N(CCO)CCO)n(C3CCCCC3)c(=O)c2c1C	CendR NRP1 mod 24.1
Cc1cc(N/N=C/c2ccc(O)cc2)c2cccc(C)c2n1	none
O=C1Nc2ccccc2C12OCCO2	CendR NRP1 mod 35
O=C(Nc1nc(-c2ccccn2)cs1)c1cc(Cl)ccc1[N+](=O)[O-]	HIF act 36, T cruzi repl 64
OCCC1CN(Cc2cnn(-c3ccc(F)cc3)c2)CCN1Cc1ccsc1 (stereo unspecified)	none
CN(Cc1cc([N+](=O)[O-])c2cccnc2c1O)C1CCCCC1	none (no result: CendR NRP1 mod, V-ATPase pH)
Cc1ccc(C2=NN(C(=O)c3cccs3)C(c3ccccc3O)C2)cc1 (stereo unspecified)	T cruzi repl 64
Cc1c(C(=O)Nc2ccc(Nc3ccccc3)cc2)cccc1[N+](=O)[O-]	none
Cc1cc(NC(=O)CSc2nc(N)c(NC(=O)c3ccccc3F)c(=O)[nH]2)no1	none
CN1/C(=C\P(=O)(N(C)C)N(C)C)C(C)(C)c2ccccc21	T cruzi repl 62
Cc1nnc(SC(C)C(=O)Nc2ncc(Cl)cc2Cl)n1Cc1ccccc1 (stereo unspecified)	none
COc1ccc(C)cc1NC(=O)CN1CCN(S(=O)(=O)c2ccc(C(C)C)cc2)CC1	T cruzi repl 62
O=C(Nc1ncc(S(=O)(=O)c2ccc([N+](=O)[O-])cc2)s1)c1cccc2ccccc12	T cruzi repl 57.8
Cc1cccc(CCN(C(=O)Cc2cccs2)C(C(=O)NC2CCCCC2)c2cccnc2)c1 (stereo unspecified)	none
O=[N+]([O-])c1cc(C(F)(F)F)cc([N+](=O)[O-])c1NCCCNc1ccc([N+](=O)[O-])c2cccnc12	none
Cc1ccc(F)cc1C(=O)N1CCCCC1c1cc(C(=O)NCc2ccccc2)no1 (stereo unspecified)	CendR NRP1 mod 22 (no result: HIF act, T cruzi repl, V-ATPase pH, AI-2 QS modul, CR mimetic SO)
O=C(Nc1ccc(F)cc1)c1cc(S(=O)(=O)N2CCCCC2)ccc1F	none
NC(=O)c1ncn([C@@H]2O[C@H](CNS(=O)(=O)c3cc(S(=O)(=O)c4ccccc4)cs3)[C@@H](O)[C@H]2O)n1	none (no result: HIF act, T cruzi repl, AI-2 QS modul, CR mimetic SO)
CCOC(=O)[C@H]1[C@H]2COc3ccccc3[C@@H]2N2C(=O)[C@@H](C)NC(=O)[C@@]12C	CendR NRP1 mod 28 (no result: HIF act, T cruzi repl, AI-2 QS modul)
CCOC(=O)c1cc2ccc3ccccc3c2s1	none
CCCCCc1ccc(OCCC[n+]2ccccc2)c(CCCCC)c1	T cruzi repl 75.5
O=S(=O)(Nc1ccc(Cc2ccncc2)cc1)c1ccc(Br)cc1	none
